Test results taken from ChEMBL document CHEMBL4513216, “Probing the Open Global Health Chemical Diversity Library for Multistage-Active Starting Points for Next-Generation Antimalarials” (ACS Infect Dis, 2020).

Experiment: Toxicity liver stage against HepG2, at 10uM
Type: cell-based
Parameters: test concentration 10 uM, cell line HepG2-A16-CD81EGFP
Details: human, HepG2-A16-CD81EGFP cells; read-out: INHIBITION
Summary of the method: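 Uninfected HepG2-A16-CD81EGFP cells, 3 × 10^3 per well, 1536-well, plated on prespotted compound at 10 μM final, parasite-free screening media added to match infected plates; puromycin 10 μM positive, DMSO 0.5% negative; run in parallel with 48 h PbLuc assay at 37 °C, 5% CO2; viability by CellTiter-Glo luminescence, normalized to controls.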

Row | SMILES | cytotoxicity at 10 µM [%]
1 | COc1ncnc2c1CCN(C(=O)Cc1cccc(F)c1)CC2 | 3.88
2 | O=S(=O)(Nc1ccc(Oc2ccc3c(c2)OCO3)cc1)N1CCCCC1 | -29.3
3 | Fc1cccc(Oc2nccnc2C2CCN(C3CCOCC3)CC2)c1 | 6.62
4 | Cc1cc(C(=O)N2Cc3ccccc3OC3(CCOCC3)C2)nc(N)n1 | -0.928
5 | COCCNC(=O)N1CCSC2(CCCCC2)C1 | 2.07
6 | Cc1nc(C)c(C(=O)N2CCc3cc(F)ccc3C2C)o1 (stereo unspecified) | 10.5
7 | CN(Cc1ccc(F)cc1F)Cc1cc2c(cc1Br)OCCO2 | -111
8 | O=C(O)c1ccn(-c2cccc(NC(=O)c3ccccc3Cl)c2)n1 | -139
9 | Cc1cccc(C)c1NC(=O)c1cc(S(N)(=O)=O)c(C)o1 | -4.27
10 | CCS(=O)(=O)N1CCc2c(cccc2NCc2nc(C)c(C)o2)C1 | -46.9
11 | COCc1nc(C(=O)NS(=O)(=O)c2ccc(OC)c(C)c2)cs1 | 1.06
12 | Cc1ccoc1CNCc1nnc2n1CC(C(F)(F)F)CC2 (stereo unspecified) | 14.3
13 | Clc1cccc(CNC2CCN(CCc3ccncc3)CC2)c1 | -5.62
14 | COc1cc(CN(C)C(=O)NCCNC(=O)C2CC2)ccc1SC | -3.73
15 | CC(NCc1ccco1)c1nnc2n1CCCC2 (stereo unspecified) | -2.34
16 | CC(Sc1nnnn1C1CCOCC1)C(F)(F)F (stereo unspecified) | 11.5
17 | CCc1ncc2c(n1)CN(Cc1nc3c(F)cccc3[nH]1)CC2 | 19
18 | OC(COCc1ccccc1)CSc1nnc(C2CC2)n1C1CC1 (stereo unspecified) | 4.93
19 | Cc1ccccc1-c1noc(CNc2ccc(F)cc2OCCO)n1 | -41.7
20 | O=C(CCCc1nc(C2CC2)no1)N1CCCC(c2ccn[nH]2)C1 (stereo unspecified) | 12
21 | COc1cc2c(c(OC)c1OC)CCN(CCn1cncn1)CC2 | 11.5
22 | CCc1cnc(CCNC(=O)N2CCCC(c3ncc[nH]3)C2)s1 (stereo unspecified) | -4.15
23 | CN(CCNC(=O)Nc1ccn(C)n1)Cc1ccc(F)cc1 | 8.16

Row | SMILES | cytotoxicity at 10 µM [%]
24 | Cc1cc(C(=O)NCCN2CCCCC2C)nn1C(C)(C)C (stereo unspecified) | 1.57
25 | CCc1nnc(CN(C)C(=O)C(CC)n2c(CC)nc3ccccc32)o1 (stereo unspecified) | -4.27
26 | c1ccc(CCCN2CCCN(c3ncnc4[nH]ccc34)CC2)cc1 | -5.86
27 | COc1cc(-c2cc(C3CCOC3)c(C#N)c(N)n2)ccc1O (stereo unspecified) | -0.412
28 | CCOc1ccc(-n2nc(C)c(CC(C)=O)c2C)cc1C(N)=O | 7.09
29 | CCc1ccc(CN(C/C=C/c2ccccc2)CCOC)nc1 | 10.2
30 | COc1ccc(C(C(=O)O)N(C)CCN2CCCC2)c(C)c1 (stereo unspecified) | 3.41
31 | COc1ccc(-n2cccn2)c(CN2CCC3(CCNCC3)C2)c1 | 0.0652
32 | CNc1ccnc(NCC(=O)Nc2cc(C)ccc2OC)n1 | -2.9
33 | COc1ccccc1N1CCN(C(=O)Cn2nc(C)cc2C)CC1(C)C | 9.62
34 | Fc1ccc(-c2noc3c2CN(CC2CC2)CC3)cc1F | -6.39
35 | O=C(COCC1CCCO1)N1CCCN(Cc2ccccc2F)CC1 (stereo unspecified) | 2.86
36 | Cc1nccn1-c1cccc(C2CCCN2S(=O)(=O)N(C)C)n1 (stereo unspecified) | 3.44
37 | N#CCCNC(=O)CN1CC(n2cccn2)C1 | -7.29
38 | CC(CNC(=O)c1ccc(=O)[nH]n1)N1CCc2ccccc21 (stereo unspecified) | -8.93
39 | Cc1ccc(NC2CCN(C(=O)COCC(F)(F)F)CC2)nn1 | 6.38
40 | Cc1ccc(NC(=O)N(C)Cc2cnn(C)c2)cc1OCC(F)F | -0.243
41 | Fc1cccc(CN2CCC(c3cc4ncccc4cn3)CC2)c1F | -7.62
42 | O=C1COC2(CCN(Cc3ccoc3)CC2)CN1c1ccsc1 | 3.09
43 | CCn1nnc2c1C(COCCN(C)C)CN(S(=O)(=O)CC)C2 (stereo unspecified) | -4.38
44 | CN(C)C(=O)C1CN(Cc2ccsc2)Cc2ccnn2C1 (stereo unspecified) | -6.75
45 | COc1cc(N2C[C@H]3CCN(CCN4CCCC4)C[C@H]3C2)ncn1 | 12
46 | CN(C)C(=O)N1CCC2(CCCN(Cc3cnn(C)c3)C2)C1 (stereo unspecified) | 4.91
